This note sets out measurements from ChEMBL document CHEMBL4024769, “Synthesis and Investigation of Photophysical and Biological Properties of Novel S-Containing Bacteriopurpurinimides” (J Med Chem, 2017).

Data set [1] in a line: Phototoxicity against rat Sarcoma M1 cells implanted in rat assessed as mitotic index at 2.5 mg/kg, ip administered as single dose on day 11 after inoculation followed by 300 J/cm2 irradiation after 2.5 to 3 hrs measured on day 12 post photodynamic therapy (reference value: 1.9 +/- 0.2%). The class given is functional. Put shortly:
(§1)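 Rats with M1 sarcoma implanted subcutaneously in the left thigh were randomized on day 10, 25 per group. Single ip dose of 2.5 mg/kg on day 11; laser irradiation 2.5–3 h later at 810 nm, 0.51 W/cm2, 300 J/cm2, 10 min over a 1.5 cm field. Five rats sampled per time point for H&E histology, PCNA immunohistochemistry (1:200) and tumor volume. Untreated controls; Student's test, p < 0.05.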

Data set [2] in a line: Phototoxicity against mouse S37 cells implanted in F1 mouse assessed as tumor growth inhibition at 5 mg/kg, iv preincubated for 30 mins with subsequent 150 J/cm2 irradiation measured on day 20 post irradiation relative to control. The class given is functional. As to conditions: S37, light or radiation study, read-out: TGI. Put shortly:
(§2)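 S37 sarcoma mice treated on day 7 of tumor growth with compound iv; tumors 140–160 mm3 beforehand, droperidol 0.25 mg ip as anesthetic. LED irradiation at 800 ± 21 nm, 100 mW/cm2, 150 J/cm2, given 15 or 30 min after dosing. Controls got iv 0.9% NaCl. Volume = d1×d2×d3×0.52; TGI = […]×100%.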

Data set [3] is described as follows: Phototoxicity against rat Sarcoma M1 cells implanted in rat assessed as apoptotic index at 2.5 mg/kg, ip administered as single dose on day 11 after inoculation followed by 300 J/cm2 irradiation after 2.5 to 3 hrs measured on day 3 post photodynamic therapy (reference value: 0.31 +/- 0.02%). The class given is functional. The essentials:
as §1

Data set [4] concerns Sarcoma M1. Kind of data set: Phototoxicity against rat Sarcoma M1 cells implanted in rat assessed as coagulative tumor necrosis at 2.5 mg/kg, ip administered as single dose on day 11 post inoculation followed by 300 J/cm2 irradiation after 2.5 to 3 hrs measured on day 2 post photodynamic therapy by hematoxylin and eosin staining based assay. The class given is functional, organism-based.

The nature of data set [5]: Phototoxicity against rat Sarcoma M1 cells implanted in rat assessed as apoptotic index at 2.5 mg/kg, ip administered as single dose on day 11 after inoculation followed by 300 J/cm2 irradiation after 2.5 to 3 hrs measured on day 12 post photodynamic therapy (reference value: 0.37 +/- 0.06%). The class given is functional. Put shortly: as §1
Data set [6] is described as follows: Phototoxicity against mouse S37 cells implanted in F1 mouse assessed as tumor growth inhibition at 5 mg/kg, iv preincubated for 30 mins with subsequent 150 J/cm2 irradiation measured on day 11 post irradiation relative to control. As to conditions: S37, light or radiation study, read-out: TGI. The class given is functional. Put shortly:
as §2

A short description of data set [7]: Phototoxicity against rat Sarcoma M1 cells implanted in rat assessed as volume of tumor parenchyma at 2.5 mg/kg, ip administered as single dose on day 11 after inoculation followed by 300 J/cm2 irradiation after 2.5 to 3 hrs measured on day 12 post photodynamic therapy by hematoxylin and eosin staining based assay (reference value: 56 +/- 3%). The class given is functional. The essentials: (§3)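 Rat M1 sarcoma was implanted subcutaneously in the left thigh, with randomisation on day 10. A single 2.5 mg/kg ip dose was given on day 11, then 810 nm laser (0.51 W/cm2, 300 J/cm2, 10 min) after 2.5−3 h. Tumours were sectioned on days 1, 3 and 12 after PDT (controls days 12, 14, 23), five animals per point. Parenchyma and necrotic zone volumes were estimated on hematoxylin and eosin staining.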

Data set [8] is described as follows: Phototoxicity against rat Sarcoma M1 cells implanted in rat assessed as volume of PCNA-positive cells in tumor parenchyma at 2.5 mg/kg, ip administered as single dose on day 11 after inoculation followed by 300 J/cm2 irradiation after 2.5 to 3 hrs measured on day 3 post photodynamic therapy (reference value: 81 +/- 3%). The class given is functional. Put shortly:
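Female rats bearing subcutaneous M1 sarcoma in the left thigh were randomised on day 10. They received 2.5 mg/kg ip on day 11. Laser irradiation (810 nm, 0.51 W/cm2, 300 J/cm2, 1.5 cm field, 10 min) followed 2.5−3 h later. PCNA-positive parenchyma was scored by immunohistochemistry (mouse anti-PCNA PC10, 1:200, biotin−extravidin−peroxidase) on post-PDT days 1, 3 and 12, with five animals per time point.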

Data set [9] is described as follows: Phototoxicity against rat Sarcoma M1 cells implanted in rat assessed as mitotic index at 2.5 mg/kg, ip administered as single dose on day 11 after inoculation followed by 300 J/cm2 irradiation after 2.5 to 3 hrs measured on day 1 post photodynamic therapy (reference value: 1.9 +/- 0.2 %). Type of data set: functional. Put shortly:
as §1

The nature of data set [10]: Phototoxicity against rat Sarcoma M1 cells implanted in rat assessed as volume of tumor necrotic zones at 2.5 mg/kg, ip administered as single dose on day 11 after inoculation followed by 300 J/cm2 irradiation after 2.5 to 3 hrs measured on day 3 post photodynamic therapy (reference value: 30 +/- 4%). The class given is functional. Put shortly: as §3
Data set [11] is described as follows: Phototoxicity against mouse S37 cells implanted in F1 mouse assessed as tumor growth inhibition at 5 mg/kg, iv preincubated for 30 mins with subsequent 150 J/cm2 irradiation measured on day 18 post irradiation relative to control. Conditions: S37, light or radiation study, read-out: TGI. The class given is functional. Put shortly:
as §2

A short description of data set [12]: Phototoxicity against mouse S37 cells implanted in F1 mouse assessed as tumor growth inhibition at 5 mg/kg, iv preincubated for 30 mins with subsequent 150 J/cm2 irradiation measured on day 8 post irradiation relative to control. The class given is functional. As to conditions: S37, light or radiation study, read-out: TGI. The essentials: as §2
Data set [13] is described as follows: Phototoxicity against rat Sarcoma M1 cells implanted in rat assessed as volume of tumor parenchyma at 2.5 mg/kg, ip administered as single dose on day 11 after inoculation followed by 300 J/cm2 irradiation after 2.5 to 3 hrs measured on day 1 post photodynamic therapy by hematoxylin and eosin staining based assay (reference value: 69 +/- 6%). Type of data set: functional. The essentials: as §3

A short description of data set [14]: Phototoxicity against mouse S37 cells implanted in F1 mouse assessed as tumor growth inhibition at 2.5 mg/kg, iv preincubated for 15 mins with subsequent 150 J/cm2 irradiation measured on day 18 post irradiation relative to control. Type of data set: functional. As to conditions: S37, light or radiation study, read-out: TGI. The essentials:
as §2

Data set [15] can be described thus: Drug uptake in tumor of F1 mouse implanted with mouse S37 cells assessed as normalized fluorescence units at 2.5 mg/kg, iv measured after 15 mins in presence of He-Ne laser radiation by local fluorescence spectroscopic analysis. As to conditions: in vivo, 0.25 h. The class given is ADME, organism-based, Neoplasm. The essentials:
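S37 sarcoma-bearing immunocompetent F1 mice (18−22 g) given PS 2.5 mg/kg iv. Animals sacrificed at 0.25, 0.5, 2, 4 and 24 h, with three animals per time point. Skin, tumor and organ samples were read ex vivo by contact local fluorescence spectroscopy under He−Ne 632.8 nm excitation. Integrated 640−900 nm emission was normalized to the backscattered laser signal to give FN.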

The nature of data set [16]: Phototoxicity against mouse S37 cells implanted in F1 mouse assessed as tumor growth inhibition at 2.5 mg/kg, iv preincubated for 15 mins with subsequent 150 J/cm2 irradiation measured on day 11 post irradiation relative to control. Type of data set: functional. Conditions: S37, light or radiation study, read-out: TGI. The essentials: as §2
A short description of data set [17]: Phototoxicity against mouse S37 cells implanted in F1 mouse assessed as tumor growth inhibition at 2.5 mg/kg, iv preincubated for 15 mins with subsequent 150 J/cm2 irradiation measured on day 15 post irradiation relative to control. The class given is functional. Conditions: S37, light or radiation study, read-out: TGI. The essentials: as §2

Active and inactive are the calls of the source. The rule behind the calls is not given here.

For the compound `CCCO/N=C(\C)c1c(C)c2cc3nc(c4c5[nH]c(cc6nc(cc1[nH]2)[C@@H](C)[C@@H]6CC)c(C)c5C(=O)N(OCCC)C4=O)[C@H](CCC(=O)NCCSSCCNC(=O)CC[C@@H]1c2nc(cc4[nH]c(cc5nc(cc6[nH]c7c2C(=O)N(OCCC)C(=O)c7c6C)[C@H](CC)[C@H]5C)c(/C(C)=N/OCCC)c4C)[C@H]1C)[C@H]3C`, the Activity in data set [1] is on record as 1.78%; in data set [3], 0.43%; in data set [5] it was 0.42%; in [7], 30%; in [8] it was 38%; in [9], 1.2%. The Activity in data set [10] came to 77%; in [13], 39%. Further, the inhibition in vivo at 5 mg/kg in data set [2], in [6], in data set [11] and in data set [12] was 100% each time. In addition, the result in data set [4] was Active.

With `CCCO/N=C(\C)c1c(C)c2cc3nc(c4c5[nH]c(cc6nc(cc1[nH]2)[C@H](C)[C@H]6CC)c(C)c5C(=O)N(OCCC)C4=O)[C@@H](CCC(=O)OC)[C@@H]3C`, the inhibition in vivo at 2.5 mg/kg in data set [14], in [16] and in data set [17] was 100% each time. Moreover, in data set [15], the Flu intensity worked out at 4.4 RU.
